For assay [1], the system named is Rattus norvegicus. In words: Antihepatotoxic activity against CCl4-induced liver damage in rat assessed as increase in total protein level at 10 mg/kg, po (reference value: 3.54 +/- 0.67 g/dl). Format: functional.
Assay [2] has as its system Rattus norvegicus. The experiment in a line: Antihepatotoxic effect against CCl4-induced liver damage in rat assessed as appearance of moderate sinusoidal dilution at 10 mg/kg, po by microscopic examination-based histopathological analysis. Format: functional, organism-based. More on the design: dose 10 mg/kg. An outline of the steps: (§1)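 Livers taken from Wistar rats (n = 5 per group) dosed with CCl4 1.5 ml/kg p.o. plus agents at 10 mg/kg p.o.; silymarin reference and normal controls included. Liver sections examined microscopically and scored descriptively for necrosis, inflammation, sinusoidal dilatation, central vein appearance, cytoplasmic staining, parenchyma and vascular change.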

For assay [3], the system named is Rattus norvegicus. The experiment in a line: Antihepatotoxic activity against CCl4-induced liver damage in rat assessed as decrease in serum SGOT level at 10 mg/kg, po by calorimetric assay (reference value: 74.52 +/- 0.695 IU/L). Format: functional.
The subject of assay [4] is Rattus norvegicus. In words: Antihepatotoxic effect against CCl4-induced liver damage in rat assessed as appearance of normal parenchyma at 10 mg/kg, po by microscopic examination-based histopathological analysis. Format: functional, organism-based. Also noted: dose 10 mg/kg. An outline of the steps: as §1
Assay [5] deals with Rattus norvegicus. In words: Antihepatotoxic activity against CCl4-induced liver damage in rat assessed as decrease in ALP level at 10 mg/kg, po after 1 hr by photoelectric reading analysis (reference value: 66.157 +/- 2.886 KA). Format: functional.
In assay [6] the test system is Rattus norvegicus. The experiment in a line: Antihepatotoxic activity against CCl4-induced liver damage in rat assessed as decrease in serum SGPT level at 10 mg/kg, po by calorimetric assay (reference value: 85.27 +/- 2.05 IU/L). The format is functional.
In assay [7] the test system is Rattus norvegicus. The experiment in a line: Antihepatotoxic effect against CCl4-induced liver damage in rat assessed as appearance of sinusoidal dilution in centrizonal area at 10 mg/kg, po by microscopic examination-based histopathological analysis. The format is functional, organism-based. More on the design: dose 10 mg/kg. The method, boiled down: as §1
In assay [8] the test system is Rattus norvegicus. The experiment in a line: Antihepatotoxic effect against CCl4-induced liver damage in rat assessed as appearance of moderate sinusoidal dilution around central vein at 10 mg/kg, po by microscopic examination-based histopathological analysis. More on the design: dose 10 mg/kg. The format is functional, organism-based. An outline of the steps: as §1

Assay [9] relates to Rattus norvegicus. In words: Antihepatotoxic effect against CCl4-induced liver damage in rat assessed as fine vascular changes in hepatocytes at 10 mg/kg, po by microscopic examination-based histopathological analysis. Format: functional, organism-based. Also noted: dose 10 mg/kg. The conditions noted are these: Hepatocyte. An outline of the steps: as §1
Assay [10] deals with Rattus norvegicus. The experiment in a line: Antihepatotoxic effect against CCl4-induced liver damage in rat assessed as appearance of little dilution at 10 mg/kg, po by microscopic examination-based histopathological analysis. Format: functional, organism-based. Also noted: dose 10 mg/kg. An outline of the steps:
as §1

Assay [11] concerns Rattus norvegicus. The experiment in a line: Antihepatotoxic effect against CCl4-induced liver damage in rat assessed as appearance of clear central vein at 10 mg/kg, po by microscopic examination-based histopathological analysis. Format: functional, organism-based. More on the design: dose 10 mg/kg. An outline of the steps:
as §1

Assay [12] deals with Rattus norvegicus. In words: Antihepatotoxic effect against CCl4-induced liver damage in rat assessed as absence of necrosis at 10 mg/kg, po by microscopic examination-based histopathological analysis. Also noted: dose 10 mg/kg. The format is functional, organism-based. The method, boiled down:
as §1

In assay [13] the test system is Rattus norvegicus. In words: Antihepatotoxic effect against CCl4-induced liver damage in rat assessed as appearance of visible central vein at 10 mg/kg, po by microscopic examination-based histopathological analysis. The format is functional, organism-based. More on the design: dose 10 mg/kg. The method, boiled down:
as §1

Assay [14] relates to Rattus norvegicus. The experiment in a line: Antihepatotoxic effect against CCl4-induced liver damage in rat assessed as appearance of uniformly stained cytoplasm at 10 mg/kg, po by microscopic examination-based histopathological analysis. Format: functional, organism-based. More on the design: dose 10 mg/kg. An outline of the steps: as §1
In assay [15] the test system is Rattus norvegicus. The experiment in a line: Antihepatotoxic effect against CCl4-induced liver damage in rat assessed as appearance of mild dilution of sinusoidal spaces at 10 mg/kg, po by microscopic examination-based histopathological analysis. The format is functional, organism-based. More on the design: dose 10 mg/kg. The conditions noted are these: Sinusoidal space. The method, boiled down:
as §1

Activity calls are given as the source filed them. The calls are words filed in the database; no cut-off is given here.

Take `Oc1ccc(C2=NNC(c3ccc4c(c3)OCCO4)C2)c(O)c1` (stereo not drawn): the Activity amounted to 3.82 g/dL in assay [1], 58.57 IU/L in [3], 58.22 KA in [5] and 62.09 IU/L in assay [6]. Further, the outcome in assay [2] and in assay [4] was Active.
For `COc1ccc(C2=NNC(c3ccc4c(c3)OCCO4)C2)cc1OC` (stereo not drawn), the Activity in assay [1] was found to be 3.82 g/dL; in assay [3], 58.85 IU/L; in [5] it was 49.48 KA; in assay [6] it was 64.95 IU/L. Also, the result in assay [7] and in [4] was Active.
For `c1ccc(C2=NNC(c3ccc4c(c3)OCCO4)C2)cc1` (stereo not drawn), the result in assay [8] and in assay [9] was Active. Further, the Activity in assay [1] was found to be 4.04 g/dL; in [3], 62.85 IU/L; in [5], 53.14 KA; in assay [6], 65 IU/L.
Consider `Clc1ccc(C2=NNC(c3ccc4c(c3)OCCO4)C2)cc1` (stereo not drawn), for which the outcome in assay [8] and in assay [9] was Active. In addition, the Activity in assay [1] was determined as 3.91 g/dL; in assay [3], 63.42 IU/L; in [5] it was 46.06 KA; in assay [6], 65.81 IU/L.
For `Cc1cccc(C2=NNC(c3ccc4c(c3)OCCO4)C2)c1` (stereo not drawn), the Activity in assay [1] was found to be 3.98 g/dL; in assay [3], 64.85 IU/L; in assay [5], 55.74 KA; in assay [6], 64.13 IU/L. Moreover, the outcome in [10] and in assay [11] was Active.
SILYMARIN: the result in assay [12], in [13], in [14] and in assay [15] was Active. The Activity turned out to be 4.2 g/dL in assay [1], 56.2 IU/L in [3], 48.6 KA in assay [5] and 61.3 IU/L in assay [6].

(Values after ChEMBL document CHEMBL1921787, “Synthesis and antihepatotoxic activity of 5-(2,3-dihydro-1,4-benzodioxane-6-yl)-3-substituted-phenyl-4,5-dihydro-1H-pyrazole derivatives” (2011).)
